Laboratory results from paper PMC11555253 (Scientific Reports, 2024).

Experiments:
[1] = test system: Saccharomyces cerevisiae α-glucosidase; assay: α-Glucosidase inhibition assay; assay type: biochemical; settings: IC50 compared with acarbose
α-glucosidase [2] = assay: Enzyme kinetic study; assay type: biochemical, Saccharomyces cerevisiae; settings: Km increased, Vmax constant with rising inhibitor concentration
How it was run: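 Yeast α-glucosidase (1 U/mL) was preincubated 15 min at 30 °C with test compound at 0, 12.5, 25 and 50 µM or 0, 15, 30 and 60 µM. p-Nitrophenyl α-D-glucopyranoside was then added at graded concentrations, and absorbance change at 405 nm was followed for 20 min. Double-reciprocal plots were made, and KI was taken from a replot of apparent Km versus inhibitor concentration.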

α-glucosidase [3] = assay: Fluorescence quenching measurements and thermodynamic analysis of binding; set-up: species or system Saccharomyces cerevisiae
How it was run: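 α-Glucosidase (0.1 U/mL) was equilibrated 10 min with test compound at 0 to 1.0 µM. Emission was scanned from 300–450 nm with excitation at 280 nm in a 1.0 cm quartz cell, and enzyme-free compound background was subtracted. Spectra covered 20–60 °C. KA came from F0/(F0–F) versus total drug concentration at 20 °C and 60 °C, with binding-site number at 20 °C.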

times more potent than acarbose [1] [times]	inhibition mode (α-glucosidase [2])	KA (binding constant) (α-glucosidase [3]; 20 °C)	KA (binding constant) (α-glucosidase [3]; 60 °C)	Compound
15	competitive inhibition	4.8 × 10 ^4 L mol^–1 s^–1	2.7 × 10 ^4 L mol^–1 s^–1	COc1ccccc1NC(=O)Cn1cc(CSc2nc3ccccc3c3nc(-c4ccccc4)c(-c4ccccc4)n23)nn1 [19e, 2-(4-(((2,3-diphenylimidazo[1,2-c]quinazolin-5-yl)thio)methyl)-1H-1,2,3-triazol-1-yl)-N-(2-methoxyphenyl)acetamide]
	competitive inhibition	6.8 × 10 ^4 L mol^–1 s^–1	5.0 × 10 ^4 L mol^–1 s^–1	COc1ccccc1NC(=O)Cn1cc(CSc2nc3ccccc3c3nc4ccccc4n23)nn1 [27e, 2-(4-((benzo[4,5]imidazo[1,2-c]quinazolin-6-ylthio)methyl)-1H-1,2,3-triazol-1-yl)-N-(2-methoxyphenyl)acetamide]
